Source: PubChem
proCasp7 act: procaspase-7 activators, primary screen, counter-screen for procaspase-3 activator project, biochemical, absorbance, HTS, human; Caspase-7 (Homo sapiens), P55210; recombinant procaspase-7, Ac-DEVD-pNA absorbance 405 nm; D23A/D198A/D206A triple mutant, cannot self-cleave; scale: DMSO 0, 5 µM enzyme 100; activation, % at 8.5 µM; 330,000 compounds, 0.093% hits; AID 463210, 2010;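 active means percent activation above the screen-wide mean plus 3 SD, cut at about 25% in these data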
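System: Procaspase-7 triple mutant (PC-7 D3A); measure: % activation from two-timepoint absorbance difference, scaled to controls; times: 1 h compound preincubation, 2 h substrate cleavage, 25 °C; also added: Ac-DEVD-pNA substrate, 400 µM as added; measured by: Epi-absorbance of released pNA at 405 nm, two timepoints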
Neddyl block: inhibitors of cullin neddylation, primary screen, biochemical, TR-FRET, uHTS, NAE and Ubc12 | NEDD8-conjugating enzyme Ubc12 (Homo sapiens) + NEDD8-activating enzyme E1 regulatory … | calls only at 25 µM | 360,000 compounds, 0.58% hits; in the data active means inhibition above about 36%
procasp3 activ: activators of human procaspase-3 D3A mutant, primary screen, biochemical, absorbance, PC-3 D3A mutant, single concentration. Caspase-3 (Homo sapiens), P42574. recombinant procaspase-3 D3A, Ac-DEVD-pNA absorbance 405 nm. activation, % at 8.5 µM. 330,000 compounds, 0.11% hits. AID 463141, 2010;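 active means activation above the mean of all tested compounds plus 3 SD, cut at about 21% in these data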
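Assay system – Procaspase-3 D3A mutant, all three cleavage aspartates alanine · Controls – DMSO-only low control, 5 µM PC-3 D3A high control · Schedule – 1 h compound preincubation, 2 h substrate hydrolysis at 25 °C · Signal – 405 nm absorbance of p-nitroaniline, reads at 0 and 120 min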
KLK7 zymogen act: proKLK7 zymogen activators, primary screen, biochemical, fluorescence intensity; Kallikrein-7 (Homo sapiens), P49862; purified proKLK7, EDANS-DABCYL substrate fluorescence; 100% is mature enzyme control, 0% vehicle; activation, % at 7 µM; 370,000 compounds, 0.9% hits; AID 652039, 2013;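 active means activation above the mean of all tested compounds plus 3 SD, computed per campaign excluding outliers beyond control limits, cut at about 13% in these data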
Neddyl inh conf: blockade of NEDD8 conjugation to cullin – biochemical, TR-FRET, single concentration, confirmation; shares compounds with Neddyl block; TR-FRET cullin neddylation biochemical assay; calls only at 25 µM; 1,800 compounds, 13% hits; in the data active means inhibition above about 40%;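 further: neddylation substrate is the cullin 1 ring ligase complex with SKP2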
Calls only; 0 = inactive; - = not tested or not shown; + = active, no number. Shown are actives, neighbours in structure and some others; about 1.6% of the full set was active somewhere.

SMILES	proCasp7 act	Neddyl block	procasp3 activ	KLK7 zymogen act	Neddyl inh conf
Oc1cccc(Nc2ncnc3c2oc2ccccc23)c1	0	+	0	0	-
NC(=O)c1nn(-c2ccccc2)nc1NC(=O)CN1CCCCC1	0	+	0	0	0
CCN(CC)CCOC(=O)c1ccc(N/C=C(/C#N)c2nc(-c3ccc(OC)cc3)cs2)cc1	0	+	0	0	0
COc1cc(OC)cc(-c2oc3cccnc3c2C#CCCO)c1	0	+	0	0	+
COC(=O)COc1ccccc1C(N)=O	0	0	0	0	-
Cc1oc2cc3oc(=O)c(CCC(=O)NCCC(=O)O)c(C)c3cc2c1C	0	-	0	0	-
Cc1ccc2nc(C(C)(C)C)c(Cc3cccc(F)c3)n2c1	-	+	-	0	0
Cc1ccc(-c2cc(C(=O)OCC(=O)NC3CC3)c3ccccc3n2)cc1	0	+	0	0	-
COc1ccc(Cn2c(N)c(S(=O)(=O)c3cccs3)c3nc4ccccc4nc32)cc1	0	-	0	0	-
N#Cc1ncc(-c2ccc3c(c2)OCCOCCOCCOCCO3)nc1C#N	0	+	0	0	0
CCOC(=O)c1c(-c2ccccc2)oc2ccc(OCC(=O)NNC(=O)CCC(=O)O)cc12	-	-	-	0	-
COc1ccc(OC)c(NC(=O)Nc2ccc(O)c3ccccc23)c1	0	+	0	0	-
CCc1c(C)nc2c(-c3ccccc3)c[nH]n2c1=O	0	+	0	0	-
COc1cccc(/C=C/C(=O)OCC(=O)NCCC2=CCCCC2)c1OC	0	+	0	0	0
COc1ccc(-c2cc(NCc3ccccn3)n3ncnc3n2)cc1	0	+	0	0	0
COC(=O)C1=C(C)NC(=O)NC1c1ccc(OC)c(OC)c1 (stereo not given)	-	0	-	0	-
N#Cc1nc(-c2ccccc2F)oc1NCCc1ccccn1	0	+	0	0	0
CN(C(=O)COC(=O)c1ccc(-c2ccc(O)cc2)cc1)C1CCS(=O)(=O)C1 (stereo not given)	0	+	0	0	0
COC(=O)c1cnn2c(C(F)(F)F)cc(-c3ccc(F)cc3)nc12	0	-	0	0	-
Cn1c(=O)c(C(=O)c2ccccc2)c(O)c2ccccc21	0	0	0	0	-
CC(C)c1ccc(NC(=O)C(c2ccc3c(c2)OCO3)N2CCC3(CC2)OCCO3)cc1 (stereo not given)	0	0	0	0	-
CCc1ccccc1NC(=O)NNC(=O)c1ccc2ccccc2c1O	0	+	0	0	0
CCc1cc(C(=O)OC)c(NC(=O)CSc2nccn2C)s1	0	0	0	0	-
CN(Cc1ccccc1)C(=O)COc1cccnc1[N+](=O)[O-]	0	0	0	0	-
COc1ccc(S(=O)(=O)N(CC(=O)O)c2ccccn2)cc1	0	+	0	0	0
SMILES	proCasp7 act	Neddyl block	procasp3 activ	KLK7 zymogen act	Neddyl inh conf
O=C(CC[C@H]1O[C@@H](n2ccc(=O)[nH]c2=O)[C@H](O)[C@@H]1O)NCCCc1ccccc1	-	0	-	0	-
Cn1c(=O)c2cc(NC(=O)CCc3cccc(Cl)c3)ccc2n1Cc1cccc(C(F)(F)F)c1	-	0	-	0	-
Cc1cccc(NC(=O)CSc2nnc(-c3cccnc3)n2Cc2ccco2)c1C	-	-	-	0	-
CCOc1ccc(NC(=O)NNC(=O)c2ccc3ccccc3c2O)cc1	0	0	0	0	-
COc1ccc(-c2cn3cccnc3n2)cc1NC(=O)C1CCCC1	0	+	0	0	0
CCOC(=O)CSc1nc(C)cc(=O)[nH]1	0	0	0	0	-
COc1ccccc1CCC[C@@H](CCS(=O)(=O)C(C)C)CC1CCCCC1	-	-	-	0	-
Cc1cccc(C)c1NC(=O)C(c1ccncc1)n1c(=O)c(-c2ccccc2)nc2ccccc21 (stereo not given)	-	+	-	0	+
CC(=O)c1ccc(S(=O)(=O)Nc2ccc(-c3cn4c(n3)SCC4)cc2)cc1	0	0	0	0	-
CC(NC(=O)C1=CC=CN2CCS(=O)(=O)N=C12)c1ccc(Cl)c(Cl)c1 (stereo not given)	0	+	0	0	+
CCOC(=O)CNC(=O)c1sc(NC(=O)c2ccccc2F)nc1C	0	+	0	0	+
CCC(C)NC(=O)c1c(N)n(/N=C/c2ccccn2)c2nc3ccccc3nc12 (stereo not given)	0	+	0	0	0
CN(Cc1ccccc1)C(=O)[C@@H]1CCCN1C(=O)[C@@H]1CCCN1C(=O)c1ccccc1	-	0	-	0	-
O=c1[nH]c2cc3c(cc2cc1CN(CCO)S(=O)(=O)c1ccccc1)OCCO3	0	+	0	-	-
CCCCCNC(=O)C(C1CC1)n1c(=O)c(-c2ccccc2)nc2ccccc21 (stereo not given)	-	+	-	0	-
C=C(C)Cn1c2ccc(NC(=O)CCc3cccc(Cl)c3)cc2c(=O)n1C	-	-	-	0	-
O=C(O)c1cc(NCc2ccc3c(c2)OCO3)ccc1N1CCOCC1	0	+	0	0	0
Cc1onc(-c2c(F)cccc2Cl)c1C(=O)NC(=S)NCc1cccnc1	0	0	0	0	-
CCOC(=O)c1cc2c(ccc3ccccc32)oc1=O	0	-	0	0	-
NC(=O)c1ncn([C@@H]2O[C@H](C(=O)N[C@H](Cc3c[nH]c4ccccc34)C(=O)N3CCN(CC(=O)N4CCCC4)CC3)[C@@H](O)[C@H]2O)n1	-	-	-	0	-
Cc1cccc(-c2n[nH]c(=S)n2/N=C/C=C/c2ccco2)c1	0	+	0	0	0
CSc1ccc(/C=N/NC(=O)c2sccc2C)cc1	0	+	0	0	0
O=C(Oc1ccc[nH]c1=O)C1CC1	-	0	-	0	-
N#Cc1cc2cc3c(cc2nc1Cl)OCCO3	-	0	-	0	-
COc1ccc(S(=O)(=O)Nc2ccccc2C(=O)NCc2ccco2)cc1	0	+	0	0	+
c1cnc2ccc(-c3ccc4ncccc4c3)cc2c1	0	+	0	0	0
O=C(CCn1nnc(-c2cccs2)n1)NCc1ccco1	-	-	-	0	-
COc1cc(-c2cc(NC(C)=O)c3ncc(-c4ccc(F)cc4)n3c2)cc(OC)c1OC	-	0	-	0	-
COc1ccc(-c2csc(N3CCN(c4cc5c(cc4Cl)nc(-c4ccncc4)n5CCOCCO)CC3)n2)cc1	0	+	0	0	0
CCOC(=O)C(=CNc1ccc(NC2=NCC(C)S2)cc1)C(=O)OCC (stereo not given)	0	+	0	0	0
